Here are results for four compounds from ChEMBL document CHEMBL2203198, “Prodrugs of a CXC Chemokine-12 (CXCL12) Neutraligand Prevent Inflammatory Reactions in an Asthma Model in Vivo” (ACS Med Chem Lett, 2012).

The structures appear in SMILES notation. Values after ≈ are worked out from the molar mass of the structure shown. Active and inactive are the calls of the source. No cut-off for these calls is given here.

Data set [1] concerns Mus musculus. As to the kind of experiment: Prodrug activation in ovalbumin sensitized Balb/c mouse hypereosinophilia model assessed as chalcone-4 release in lungs at 30 nmol/kg administered intranasally. The class given is organism-based. To be noted: in vivo, inhaled_or_intranasal.
Data set [2] relates to Mus musculus. As to the kind of experiment: Prodrug activation in ovalbumin sensitized Balb/c mouse hypereosinophilia model assessed as chalcone-4 release in lungs at 22 nmol/kg administered intranasally after 15 mins. Type of data set: organism-based. Particulars: in vivo, inhaled_or_intranasal, 0.25 h. The procedure, abridged: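 LC-MS detection of released parent chalcone in mouse lung tissue 15 min after intranasal dosing of prodrug.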

Data set [3] concerns Mus musculus. As to the kind of experiment: Antiinflammatory activity in ovalbumin sensitized Balb/c mouse hypereosinophilia model assessed as inhibition of lymphocyte recruitment at 30 nmol/kg administered intranasally 2 hrs prior to ovalbumin challenge measured 24 hrs post the last ovalbumin challenge by BAL analysis. Type of data set: functional, organism-based. The method in brief:
(§1)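 8-day airway hypereosinophilia model in OVA-sensitized mice; OVA (10 μg in 25 μL saline, 12.5 μL/nostril) given intranasally on days 5, 6, 7 under ip ketamine 50 mg/kg/xylazine 3.33 mg/kg. Compound in PBS (25 μL) given intranasally 2 h before each challenge. BAL cell counts by hemocytometer plus Hemacolor-stained cytospin differentials (≥400 cells), as absolute numbers; n = 6 mice/group.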

Data set [4] has as its system Mus musculus. As to the kind of experiment: Antiinflammatory activity in ovalbumin sensitized Balb/c mouse hypereosinophilia model assessed as inhibition of macrophage recruitment at 30 nmol/kg administered intranasally 2 hrs prior to ovalbumin challenge measured 24 hrs post the last ovalbumin challenge by BAL analysis. Type of data set: functional, organism-based. The procedure, abridged:
as §1

The test system of data set [5] is Mus musculus. Briefly: Antiinflammatory activity in ovalbumin sensitized Balb/c mouse hypereosinophilia model assessed as inhibition of neutrophil recruitment at 30 nmol/kg administered intranasally 2 hrs prior to ovalbumin challenge measured 24 hrs post the last ovalbumin challenge by BAL analysis. The class given is functional, organism-based. The method in brief: as §1

Data set [6] concerns Mus musculus. Briefly: Antiinflammatory activity in ovalbumin sensitized Balb/c mouse hypereosinophilia model assessed as inhibition of eosinophil recruitment at 30 nmol/kg administered intranasally 2 hrs prior to ovalbumin challenge measured 24 hrs post the last ovalbumin challenge by BAL analysis. The class given is functional. To be noted: inhaled or nasal. The procedure, abridged: as §1

Data set [7] concerns Mus musculus. As to the kind of experiment: Antiinflammatory activity in ovalbumin sensitized Balb/c mouse hypereosinophilia model assessed as inhibition of eosinophil recruitment administered intranasally 2 hrs prior to ovalbumin challenge for 3 days. The class given is functional, organism-based. The procedure, abridged: as §1
Data set [8] relates to Mus musculus. Briefly: Antiinflammatory activity in ovalbumin sensitized Balb/c mouse hypereosinophilia model assessed as inhibition of lymphocyte recruitment at 22 nmol/kg administered intranasally 2 hrs prior to ovalbumin challenge for 3 days. Type of data set: functional, organism-based. The procedure, abridged: as §1
In data set [9] the test system is Mus musculus. Briefly: Antiinflammatory activity in ovalbumin sensitized Balb/c mouse hypereosinophilia model assessed as inhibition of macrophage recruitment at 22 nmol/kg administered intranasally 2 hrs prior to ovalbumin challenge for 3 days. The class given is functional, organism-based. The procedure, abridged: as §1
Data set [10] has as its system Mus musculus. Briefly: Antiinflammatory activity in ovalbumin sensitized Balb/c mouse hypereosinophilia model assessed as inhibition of neutrophil recruitment at 22 nmol/kg administered intranasally 2 hrs prior to ovalbumin challenge for 3 days. Type of data set: functional, organism-based. The method in brief: as §1
The subject of data set [11] is Mus musculus. As to the kind of experiment: Antiinflammatory activity in ovalbumin sensitized Balb/c mouse hypereosinophilia model assessed as inhibition of eosinophil recruitment at 22 nmol/kg administered intranasally 2 hrs prior to ovalbumin challenge for 3 days. Type of data set: functional. The procedure, abridged: as §1
In data set [12] the target is T1, C-X-C chemokine receptor type 4 (Homo sapiens, UniProt P61073). Briefly: Inhibition of EGFP-tagged human CXCR4 expressed in HEK293 cells assessed as inhibition of CXCL12-TR binding at 5 uM incubated for 5 mins prior to CXCL12-TR addition by FRET assay. Type of data set: cell-based. The procedure, abridged: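 Binding of Texas Red-labelled CXCL12 (100 nM) to EGFP-tagged CXCR4 read by FRET as real-time decline of EGFP emission at 510 nm. Compound tested at 5 μM; percent inhibition of binding reported.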

Data set [13] can be described thus: Half life in mouse lung homogenate by LC-MS analysis. The class given is ADME, tissue-based. The procedure, abridged:
(§2)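 Freshly prepared compound solutions (10 μM) incubated at 37 °C in PBS, mouse serum or mouse lung homogenate. Parent and released product followed by LC-MS, RP-HPLC on C18 with ammonium acetate pH 7.4/acetonitrile gradient, 365 nm detection. Half-life taken from disappearance over time.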

Data set [14] can be described thus: Half life in mouse serum by LC-MS analysis. Type of data set: ADME, cell-free. The procedure, abridged: as §2
The nature of data set [15]: Half life in PBS buffer by LC-MS analysis. Type of data set: physicochemical. The method in brief: as §2
The nature of data set [16]: Solubility of the compound in HEPES buffer at pH 7.4 after 24 hrs. The class given is physicochemical. The method in brief: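 Thermodynamic solubility in aqueous HEPES buffer, pH 7.4, 22 °C, after 24 h incubation; tested up to 30 mM.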
Data set [17] concerns the target T1, C-X-C chemokine receptor type 4. As to the kind of experiment: Inhibition of EGFP-tagged human CXCR4 expressed in HEK293 cells assessed as inhibition of CXCL12-TR binding incubated for 5 mins prior to CXCL12-TR addition by FRET assay. Type of data set: cell-based.

T1 sequence (P61073 whole entry): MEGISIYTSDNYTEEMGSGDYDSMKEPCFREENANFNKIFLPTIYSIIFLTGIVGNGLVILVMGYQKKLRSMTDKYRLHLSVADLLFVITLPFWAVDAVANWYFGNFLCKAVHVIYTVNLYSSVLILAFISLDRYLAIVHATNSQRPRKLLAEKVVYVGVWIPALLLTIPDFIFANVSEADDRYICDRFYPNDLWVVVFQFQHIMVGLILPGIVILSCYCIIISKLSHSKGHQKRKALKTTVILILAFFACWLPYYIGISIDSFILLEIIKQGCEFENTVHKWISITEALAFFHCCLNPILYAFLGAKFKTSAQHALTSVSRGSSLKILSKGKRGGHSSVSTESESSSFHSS

As to `COc1cc(/C=C/C(=O)c2ccc(Cl)cc2)ccc1OP(=O)([O-])[O-].[Na+].[Na+]`, the Drug metabolism result in data set [1] and in data set [2] was “Active” throughout. Moreover, the inhibition entry in data set [3], in data set [5], in data set [8] and in data set [10] was “Active” each time. For the same compound, the inhibition result in [4] and in [9] was “inactive” throughout. The inhibition in vivo at 0.03 µmol/kg in data set [6] came to 64%. In addition, the IC50 in [7] came to 10 nmol/kg. The inhibition in vivo at 0.022 µmol/kg in [11] (inhaled or nasal) is 56%. Further, in data set [12], the inhibition is 5%. The figures for the half-life in data set [13], in [14] and in data set [15] were less than 0.25 h, 2 h and greater than 10 h, respectively. The same compound had a solubility at 24 h in data set [16] greater than 30000 µM.
For `COc1cc(/C=C/C(=O)c2ccc(Cl)cc2)ccc1O`, the Drug metabolism result in [1] is “Active”. Further, the inhibition entry in [8], in data set [9], in [10] and in [11] was “inactive” each time. Moreover, in [12], the inhibition came to 90%. For the same compound, in data set [17], the Ki was 53 nM. Further, the half-life is greater than 6 h in [13], greater than 10 h in data set [14] and greater than 10 h in data set [15]. This compound also registered a solubility at 24 h in [16] of 9 µM (≈ 2.6 µg/mL).
For `COc1cc(/C=C/C(=O)c2ccc(Cl)cc2)ccc1OC(=O)[C@H](N)CO.Cl`, in data set [1], the Drug metabolism entry was “Active”. Besides, the inhibition result in data set [3] and in [5] was “Active” each time. Besides, in [4], the inhibition result was “inactive”. For the same compound, the inhibition in vivo at 0.03 µmol/kg in data set [6] came out at 67%. Also, in [12], the inhibition was 15%. In addition, the half-life in [13] was less than 0.0833 h; in data set [14], less than 0.0833 h; in data set [15] it was 0.2 h. The solubility at 24 h in data set [16] worked out at 42 µM.
For the compound `COc1cc(/C=C/C(=O)c2ccc(Cl)cc2)ccc1OS(=O)(=O)[O-].[Na+]`, the Drug metabolism result in data set [1] was “Active”. Moreover, the inhibition entry in [3] and in data set [5] was “Active” throughout. In data set [4], the inhibition entry was “inactive”. Further, in data set [6], the inhibition in vivo at 0.03 µmol/kg was determined as 69%. For the same compound, the inhibition in data set [12] was found to be 4%. The half-life is 0.5 h in data set [13], greater than 10 h in [14] and greater than 10 h in data set [15]. For the same compound, the concentration in solution in data set [16] (solubility at 24 h) was 1430 µM.
